This passage reports Activity and LD50 results from ChEMBL document CHEMBL1157065, “Synthesis and evaluation of some new substituted benzothiazepine and benzoxazepine derivatives as anticonvulsant agents” (Eur J Med Chem, 2010).

In one series the test system is Rattus norvegicus. Nature of the series: Anticonvulsant activity in Charles foster rat assessed as protection against maximal electroshock-induced seizures at 30 mg/kg, ip administered 1 hr before electroshock challenge. The class given is functional. The note with it: route intraperitoneal. The procedure, abridged:
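Charles Foster rats of either sex, 90–150 g, in groups of ten, dosed i.p. with test drug or phenytoin sodium 30 mg/kg. 1 h after dosing, shock of 150 mA delivered by convulsiometer through ear electrodes for 2 s. Presence or absence of extensor response recorded.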
In general terms: Protection in the maximal electroshock model is a classic sign of anticonvulsant action.

The nature of series [1]: Acute toxicity in ip dosed mouse. The note with it: in vivo, read-out: ALD50. It counts as organism-based.

In the case of `COc1ccc(N/C=C2\C(c3ccc(O)cc3)=Nc3ccccc3OC2c2cccc(OC)c2)cc1` (configuration not stated), the Activity in the series with Rattus norvegicus was determined as 70%. In addition, the LD50 in series [1] was over 1000 mg/kg.

On to `Oc1ccc(C2=Nc3ccccc3OC(c3ccccc3Cl)C2)cc1` (configuration not stated), for which the Activity in the series on Rattus norvegicus was found to be 70%. Besides, in series [1], the LD50 was over 1000 mg/kg.

Consider `Oc1ccc(C2=Nc3ccccc3SC(c3ccc(Cl)cc3)C2)cc1` (configuration not stated), for which the Activity in the series with Rattus norvegicus amounted to 70%. In addition, the LD50 in series [1] is over 1000 mg/kg.

For the compound `Oc1ccc(C2=Nc3ccccc3OC(c3ccc(Cl)cc3)C2)cc1` (configuration not stated), the Activity in the series with Rattus norvegicus was 60%. Besides, in series [1], the LD50 is over 1000 mg/kg.

As for `Oc1ccc(C2=Nc3ccccc3OC(c3ccc(O)cc3)C2)cc1` (configuration not stated), in the series with Rattus norvegicus, the Activity stood at 70%. Besides, in series [1], the LD50 is over 1000 mg/kg.

With `COc1cccc(C2Sc3ccccc3N=C(c3ccc(O)cc3)/C2=C\Nc2ccc(Cl)cc2)c1` (configuration not stated), the Activity in the series on Rattus norvegicus was determined as 40%. For the same compound, in series [1], the LD50 is over 1000 mg/kg.

With `COc1ccc(N/C=C2\C(c3ccc(O)cc3)=Nc3ccccc3SC2c2cccc(OC)c2)cc1` (configuration not stated), in the series on Rattus norvegicus, the Activity is reported as 50%. Besides, the LD50 in series [1] is over 1000 mg/kg.

On to `Oc1ccc(C2=Nc3ccccc3OC(c3ccccc3O)C2)cc1` (configuration not stated), for which the Activity in the series on Rattus norvegicus is 60%. Further, the LD50 in series [1] was over 1000 mg/kg.

On to `COc1cccc(C2Oc3ccccc3N=C(c3ccc(O)cc3)/C2=C\Nc2ccc(Cl)cc2)c1` (configuration not stated), for which the Activity in the series with Rattus norvegicus amounted to 30%. Besides, the LD50 in series [1] was over 1000 mg/kg.

Turning to `Oc1ccc(C2=Nc3ccccc3OC(c3ccccc3Cl)/C2=C/Nc2ccc(Cl)cc2)cc1` (configuration not stated), in the series on Rattus norvegicus, the Activity turned out to be 50%. Moreover, the LD50 in series [1] was over 1000 mg/kg.

As for `Oc1ccc(C2=Nc3ccccc3OC(c3ccc(Cl)cc3)/C2=C/Nc2ccc(Cl)cc2)cc1` (configuration not stated), in the series on Rattus norvegicus, the Activity stood at 60%. Also, the LD50 in series [1] is over 1000 mg/kg.

With `COc1ccc(N/C=C2\C(c3ccc(O)cc3)=Nc3ccccc3OC2c2ccccc2Cl)cc1` (configuration not stated), the Activity in the series on Rattus norvegicus was 60%. The LD50 in series [1] was over 1000 mg/kg.

Take `Oc1ccc(C2=Nc3ccccc3SC(c3ccccc3Cl)/C2=C/Nc2ccc(Cl)cc2)cc1` (configuration not stated): in the series on Rattus norvegicus, the Activity is listed as 70%. The LD50 in series [1] was over 1000 mg/kg.

On to `Oc1ccc(C2=Nc3ccccc3SC(c3ccccc3Cl)C2)cc1` (configuration not stated), for which the Activity in the series with Rattus norvegicus was found to be 80%. Also, the LD50 in series [1] was over 1000 mg/kg.

As for `Oc1ccc(C2=Nc3ccccc3SC(c3ccccc3O)C2)cc1` (configuration not stated), the Activity with Rattus norvegicus turned out to be 70%. Further, in series [1], the LD50 was over 1000 mg/kg.

In the case of `Oc1ccc(C2=Nc3ccccc3SC(c3ccc(O)cc3)C2)cc1` (configuration not stated), in the series on Rattus norvegicus, the Activity amounted to 60%. In addition, the LD50 in series [1] was over 1000 mg/kg.

Regarding `COc1cccc(C2CC(c3ccc(O)cc3)=Nc3ccccc3O2)c1` (configuration not stated), the Activity in the series on Rattus norvegicus worked out at 20%. Besides, the LD50 in series [1] was over 1000 mg/kg.

On to `COc1cccc(C2CC(c3ccc(O)cc3)=Nc3ccccc3S2)c1` (configuration not stated), for which, in the series with Rattus norvegicus, the Activity was determined as 30%. The LD50 in series [1] was over 1000 mg/kg.

For `COc1ccc(N/C=C2\C(c3ccc(O)cc3)=Nc3ccccc3OC2c2ccc(Cl)cc2)cc1` (configuration not stated), the Activity in the series with Rattus norvegicus amounted to 50%. The LD50 in series [1] is over 1000 mg/kg.

In the case of `Oc1ccc(C2=Nc3ccccc3SC(c3ccc(Cl)cc3)/C2=C/Nc2ccc(Cl)cc2)cc1` (configuration not stated), in the series with Rattus norvegicus, the Activity came out at 70%. The LD50 in series [1] is over 1000 mg/kg.

Regarding `Oc1ccc(C2=Nc3ccccc3SC(c3ccccc3O)/C2=C/Nc2ccc(Cl)cc2)cc1` (configuration not stated), the Activity with Rattus norvegicus stood at 60%. Further, in series [1], the LD50 is over 1000 mg/kg.

`Oc1ccc(C2=Nc3ccccc3SC(c3ccc(O)cc3)/C2=C/Nc2ccc(Cl)cc2)cc1` (configuration not stated): in the series on Rattus norvegicus, the Activity stood at 60%. Moreover, in series [1], the LD50 is over 1000 mg/kg.

Consider `COc1ccc(N/C=C2\C(c3ccc(O)cc3)=Nc3ccccc3SC2c2ccccc2Cl)cc1` (configuration not stated), for which, in the series with Rattus norvegicus, the Activity is listed as 90%. The LD50 in series [1] is over 1000 mg/kg.

`COc1ccc(N/C=C2\C(c3ccc(O)cc3)=Nc3ccccc3SC2c2ccc(Cl)cc2)cc1` (configuration not stated): the Activity in the series on Rattus norvegicus was determined as 70%. Further, the LD50 in series [1] is over 2000 mg/kg.

Turning to `COc1ccc(N/C=C2\C(c3ccc(O)cc3)=Nc3ccccc3SC2c2ccccc2O)cc1` (configuration not stated), the Activity in the series with Rattus norvegicus is 70%. For the same compound, the LD50 in series [1] is over 1000 mg/kg.

On to `COc1ccc(N/C=C2\C(c3ccc(O)cc3)=Nc3ccccc3OC2c2ccccc2O)cc1` (configuration not stated), for which, in the series with Rattus norvegicus, the Activity is 60%. Besides, the LD50 in series [1] was over 1000 mg/kg.

Regarding `COc1ccc(N/C=C2\C(c3ccc(O)cc3)=Nc3ccccc3SC2c2ccc(O)cc2)cc1` (configuration not stated), the Activity in the series on Rattus norvegicus stood at 60%. For the same compound, in series [1], the LD50 was over 1000 mg/kg.

With `Oc1ccc(C2=Nc3ccccc3OC(c3ccccc3O)/C2=C/Nc2ccc(Cl)cc2)cc1` (configuration not stated), in the series with Rattus norvegicus, the Activity turned out to be 60%. In series [1], the LD50 was over 1000 mg/kg.

Take `Oc1ccc(C2=Nc3ccccc3OC(c3ccc(O)cc3)/C2=C/Nc2ccc(Cl)cc2)cc1` (configuration not stated): the Activity in the series with Rattus norvegicus is reported as 70%. Moreover, the LD50 in series [1] is over 1000 mg/kg.

For the compound `COc1ccc(N/C=C2\C(c3ccc(O)cc3)=Nc3ccccc3OC2c2ccc(O)cc2)cc1` (configuration not stated), in the series on Rattus norvegicus, the Activity came out at 50%. Also, the LD50 in series [1] is over 1000 mg/kg.

Turning to `O=C1N=C([O-])NC1(c1ccccc1)c1ccccc1.[Na+]` [PHENYTOIN SODIUM], the Activity in the series on Rattus norvegicus is listed as 80%.

Regarding `CC(O)CO` (configuration not stated) [PROPYLENE GLYCOL], in the series on Rattus norvegicus, the Activity is reported as 0%.
